Activity calls are given as the source filed them. No cut-off for these calls is given here.
Columns and labels:
Medicago truncatula = assay: Phytotoxicity against Medicago truncatula assessed as area of lesions at 1 mg/ml at 20 degC for 4 days; format: organism-based; conditions: in vivo, 96 h
How it was run: (§1)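 Whole plants grown one per pot in 1:1 sand/peat at 20 °C, 12 h light/dark, until about seven leaves. One leaflet detached, placed abaxial side up on 0.4% water agar, epidermis cut (three cuts over 3 mm2). A 20 μL drop of metabolite (5% MeOH in water) applied over cuts, kept at 20 °C, 12 h photoperiod. 3–4 replicates, randomized; 5% MeOH control; lesion area in mm2.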

Lens culinaris = assay: Phytotoxicity against Lens culinaris assessed as area of lesions at 1 mg/ml at 20 degC for 4 days; format: organism-based; conditions: in vivo, 96 h; how it was run: as §1
Lupinus albus = assay: Phytotoxicity against Lupinus albus assessed as area of lesions at 1 mg/ml at 20 degC for 4 days; format: organism-based; conditions: in vivo, 96 h; how it was run: as §1
Cirsium arvense = assay: Phytotoxicity against Cirsium arvense (Canada thistle) assessed as area of lesions at 1 mg/ml at 20 degC for 4 days; format: functional; how it was run: as §1
Vicia faba = assay: Phytotoxicity against Vicia faba assessed as area of lesions at 1 mg/ml at 20 degC for 4 days; format: organism-based; conditions: in vivo, 96 h; how it was run: as §1
Phaseolus vulgaris = assay: Phytotoxicity against Phaseolus vulgaris assessed as area of lesions at 1 mg/ml at 20 degC for 4 days; format: organism-based; conditions: in vivo, 96 h; how it was run: as §1
Lathyrus sativus = assay: Phytotoxicity against Lathyrus sativus assessed as area of lesions at 1 mg/ml at 20 degC for 4 days; format: organism-based; conditions: in vivo, 96 h; how it was run: as §1
Cicer arietinum = assay: Phytotoxicity against Cicer arietinum assessed as area of lesions at 1 mg/ml at 20 degC for 4 days; format: organism-based; conditions: in vivo, 96 h; how it was run: as §1
Chenopodium album = assay: Phytotoxicity against Chenopodium album assessed as area of lesions at 1 mg/ml at 20 degC for 4 days; format: functional; how it was run: as §1
Pisum fulvum = assay: Phytotoxicity against Pisum fulvum assessed as area of lesions at 1 mg/ml at 20 degC for 4 days; format: organism-based; conditions: lathyrus fulvus, in vivo, 96 h; how it was run: as §1
Sonchus arvensis = assay: Phytotoxicity against Sonchus arvensis (field sow-thistle) assessed as area of lesions at 1 mg/ml at 20 degC for 4 days; format: functional; how it was run: as §1
Pisum sativum = assay: Phytotoxicity against Pisum sativum (pea)assessed as area of lesions at 1 mg/ml at 20 degC for 4 days; format: organism-based; conditions: lathyrus oleraceus, in vivo, 96 h; how it was run: as §1

C/C=C/C=C/C(=O)O[C@H]1CC/C=C/[C@H](O)[C@H](O)[C@@H](CCC)OC1=O [PINOLIDOXIN] was tested, and the Activity (Medicago truncatula) was 49.2 mm2, the Activity (Lens culinaris) was 45.5 mm2 and the Activity (Lupinus albus) was 73.6 mm2. It also gave an Activity (Cirsium arvense) of 25 mm2, an Activity (Vicia faba) of 7.2 mm2 and an Activity (Phaseolus vulgaris) of 34 mm2. The Activity (Lathyrus sativus) was 41.9 mm2, the Activity (Cicer arietinum) was 9.1 mm2 and the Activity (Chenopodium album) was 47.8 mm2. It also gave an Activity (Pisum fulvum) of 21.5 mm2, an Activity (Sonchus arvensis) of 23.6 mm2 and an Activity (Pisum sativum) of 45.5 mm2.

In the case of CCC[C@H]1OC(=O)[C@@H](O)CC/C=C/[C@H](O)[C@@H]1O, the Activity (Medicago truncatula) is reported as “Non-toxic”, the Activity (Lens culinaris) is reported as “Non-toxic” and the Activity (Lupinus albus) is reported as “Non-toxic”. For the same compound, the Activity (Cirsium arvense) was “inactive”, the Activity (Vicia faba) was “Non-toxic” and the Activity (Phaseolus vulgaris) was “Non-toxic”. For the same compound, the Activity (Lathyrus sativus) was “Non-toxic”, the Activity (Cicer arietinum) was “Non-toxic” and the Activity (Chenopodium album) was “inactive”. For the same compound, the Activity (Pisum fulvum) was “Non-toxic”, the Activity (Sonchus arvensis) was “inactive” and the Activity (Pisum sativum) was “Non-toxic”.

For CCC[C@H]1OC(=O)[C@@H](O)CC/C=C/[C@@H](O)[C@@H]1O (relative stereo) [Pinolide], the Activity (Medicago truncatula) was “Non-toxic”, the Activity (Lens culinaris) was “Non-toxic” and the Activity (Lupinus albus) was “Non-toxic”. For the same compound, the Activity (Cirsium arvense) was “inactive”, the Activity (Vicia faba) was “Non-toxic” and the Activity (Phaseolus vulgaris) was “Non-toxic”. The Activity (Lathyrus sativus) was “Non-toxic”, the Activity (Cicer arietinum) was “Non-toxic” and the Activity (Chenopodium album) was “inactive”. For the same compound, the Activity (Pisum fulvum) was “Non-toxic”, the Activity (Sonchus arvensis) was “inactive” and the Activity (Pisum sativum) was “Non-toxic”.

In the case of CCC[C@H]1OC(=O)[C@H](O)CC/C=C/[C@H](O)[C@@H]1O [HERBARUMIN II], the Activity (Medicago truncatula) is reported as “Non-toxic”, the Activity (Lens culinaris) is reported as “Non-toxic” and the Activity (Lupinus albus) is reported as “Non-toxic”. The Activity (Cirsium arvense) was “inactive”, the Activity (Vicia faba) was “Non-toxic” and the Activity (Phaseolus vulgaris) was “Non-toxic”. For the same compound, the Activity (Lathyrus sativus) was “Non-toxic”, the Activity (Cicer arietinum) was “Non-toxic” and the Activity (Chenopodium album) was “inactive”. The Activity (Pisum fulvum) was “Non-toxic”, the Activity (Sonchus arvensis) was “inactive” and the Activity (Pisum sativum) was “Non-toxic”.

From ChEMBL document CHEMBL3044908, “Pinolide, a new nonenolide produced by Didymella pinodes , the causal agent of ascochyta blight on Pisum sativum” (J Agric Food Chem, 2012)
